Publication PMC8861878 (The Journal of pharmacy and pharmacology, 2020)

Columns and labels:
[1] = biological target: T1, UGT1A1 (Homo sapiens, UniProt P22309); assay type: in vitro ADME; conditions: β-estradiol 50 μM; individual HLM n = 9; Pearson; P = 0.014
T1 sequence (P22309 26-533): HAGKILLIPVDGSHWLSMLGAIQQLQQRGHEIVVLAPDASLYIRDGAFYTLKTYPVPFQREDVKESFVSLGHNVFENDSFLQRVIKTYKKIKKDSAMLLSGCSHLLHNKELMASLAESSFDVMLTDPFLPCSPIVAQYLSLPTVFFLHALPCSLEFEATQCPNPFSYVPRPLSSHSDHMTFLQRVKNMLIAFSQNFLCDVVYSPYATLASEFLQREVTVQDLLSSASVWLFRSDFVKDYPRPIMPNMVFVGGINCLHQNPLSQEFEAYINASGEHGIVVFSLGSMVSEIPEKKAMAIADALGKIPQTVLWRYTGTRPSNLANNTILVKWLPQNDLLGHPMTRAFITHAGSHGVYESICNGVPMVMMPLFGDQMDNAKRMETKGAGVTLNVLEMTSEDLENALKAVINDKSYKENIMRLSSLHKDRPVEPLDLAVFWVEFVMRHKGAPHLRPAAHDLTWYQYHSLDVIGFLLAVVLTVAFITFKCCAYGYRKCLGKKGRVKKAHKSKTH
Outline: (§1)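 UDPGA-supplemented individual human liver microsomes (n = 9) in 100 μl Tris-HCl 50 mM pH 7.4 with alamethicin 22 μg/ml, D-saccharic-1,4-lactone 4.4 mM and UDPGA 3.5 mM. Incubated 37 °C for 60 min, stopped with ice-cold acetonitrile, centrifuged, supernatant analysed by UHPLC. Test compound glucuronidation rates correlated with probe glucuronidation across donors by Pearson analysis.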

[2] = biological target: T2, UGT1A9 (Homo sapiens, UniProt O60656); assay type: in vitro ADME; conditions: propofol 500 μM; individual HLM n = 9; Pearson; P = 0.016
T2 sequence (O60656 26-530): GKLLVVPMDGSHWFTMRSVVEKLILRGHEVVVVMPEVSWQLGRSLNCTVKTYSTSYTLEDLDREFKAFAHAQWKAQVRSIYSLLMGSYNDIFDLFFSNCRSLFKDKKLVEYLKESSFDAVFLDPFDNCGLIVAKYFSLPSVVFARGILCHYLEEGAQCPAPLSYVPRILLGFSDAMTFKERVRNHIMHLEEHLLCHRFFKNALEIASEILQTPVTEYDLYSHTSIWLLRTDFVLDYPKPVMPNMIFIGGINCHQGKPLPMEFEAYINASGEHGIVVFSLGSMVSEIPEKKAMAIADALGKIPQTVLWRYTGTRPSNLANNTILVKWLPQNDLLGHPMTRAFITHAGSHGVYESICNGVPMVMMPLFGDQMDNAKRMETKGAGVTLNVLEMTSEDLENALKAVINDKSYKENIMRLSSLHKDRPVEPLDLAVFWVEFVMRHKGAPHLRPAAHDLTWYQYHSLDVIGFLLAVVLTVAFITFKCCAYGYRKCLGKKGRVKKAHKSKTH
Outline: as §1

[3] = test system: opioid receptor; conditions: cited from earlier work
[4] = substrate: CC(C)=CCc1c(O)ccc2c1O[C@H](c1ccc(O)cc1)CC2=O; assay: cells, lysate or membranes named; assay type: in vitro ADME, human; conditions: other: formation of G1, pH 7.4, 37.0 °C

Molecule: CC(C)=CCc1c(O[C@@H]2O[C@H](C(=O)O)[C@@H](O)[C@H](O)[C@H]2O)ccc2c1O[C@H](c1ccc(O)cc1)CC2=O [G1, isobavachin-7-O-glucuronide]
- correlation factor r [1]: 0.774
- correlation factor r [2]: 0.767

Molecule: CN1CC[C@]23c4c5ccc(O)c4O[C@H]2[C@@H](O[C@@H]2O[C@H](C(=O)O)[C@@H](O)[C@H](O)[C@H]2O)C=C[C@H]3[C@H]1C5 [M6G, morphine-6-glucuronide]
- affinity with opioid receptor relative to morphine [3]: 100 times

B1: UGT1A9 (Homo sapiens) (protein)
chain: T2 sequence (O60656 26-530)
- K0.5 ([4]; substrate inhibition model): 15.63 ± 3.12 µM

B2: UGT1A7 (Homo sapiens) (protein)
chain: GKLLVVPMDGSHWFTMQSVVEKLILRGHEVVVVMPEVSWQLGRSLNCTVKTYSTSYTLEDQDREFMVFADARWTAPLRSAFSLLTSSSNGIFDLFFSNCRSLFNDRKLVEYLKESCFDAVFLDPFDACGLIVAKYFSLPSVVFARGIFCHYLEEGAQCPAPLSYVPRLLLGFSDAMTFKERVWNHIMHLEEHLFCPYFFKNVLEIASEILQTPVTAYDLYSHTSIWLLRTDFVLEYPKPVMPNMIFIGGINCHQGKPVPMEFEAYINASGEHGIVVFSLGSMVSEIPEKKAMAIADALGKIPQTVLWRYTGTRPSNLANNTILVKWLPQNDLLGHPMTRAFITHAGSHGVYESICNGVPMVMMPLFGDQMDNAKRMETKGAGVTLNVLEMTSEDLENALKAVINDKSYKENIMRLSSLHKDRPVEPLDLAVFWVEFVMRHKGAPHLRPAAHDLTWYQYHSLDVIGFLLAVVLTVAFITFKCCAYGYRKCLGKKGRVKKAHKSKTH
- K0.5 ([4]; substrate inhibition model): 32.91 ± 5.76 µM

B3: UGT2B4 (Homo sapiens) (protein)
chain: GKVLVWPTEFSHWMNIKTILDELVQRGHEVTVLASSASISFDPNSPSTLKFEVYPVSLTKTEFEDIIKQLVKRWAELPKDTFWSYFSQVQEIMWTFNDILRKFCKDIVSNKKLMKKLQESRFDVVLADAVFPFGELLAELLKIPFVYSLRFSPGYAIEKHSGGLLFPPSYVPVVMSELSDQMTFIERVKNMIYVLYFEFWFQIFDMKKWDQFYSEVLGRPTTLSETMAKADIWLIRNYWDFQFPHPLLPNVEFVGGLHCKPAKPLPKEMEEFVQSSGENGVVVFSLGSMVSNTSEERANVIASALAKIPQKVLWRFDGNKPDTLGLNTRLYKWIPQNDLLGHPKTRAFITHGGANGIYEAIYHGIPMVGVPLFADQPDNIAHMKAKGAAVSLDFHTMSSTDLLNALKTVINDPLYKENAMKLSRIHHDQPVKPLDRAVFWIEFVMRHKGAKHLRVAAHDLTWFQYHSLDVTGFLLACVATVIFIITKCLFCVWKFVRTGKKGKRD
- K0.5 ([4]; Michaelis–Menten model): 2.66 ± 0.28 µM

B4: UGT1A8 (Homo sapiens) (protein)
chain: GKLLVVPMDGSHWFTMQSVVEKLILRGHEVVVVMPEVSWQLGKSLNCTVKTYSTSYTLEDLDREFMDFADAQWKAQVRSLFSLFLSSSNGFFNLFFSHCRSLFNDRKLVEYLKESSFDAVFLDPFDACGLIVAKYFSLPSVVFARGIACHYLEEGAQCPAPLSYVPRILLGFSDAMTFKERVRNHIMHLEEHLFCQYFSKNALEIASEILQTPVTAYDLYSHTSIWLLRTDFVLDYPKPVMPNMIFIGGINCHQGKPLPMEFEAYINASGEHGIVVFSLGSMVSEIPEKKAMAIADALGKIPQTVLWRYTGTRPSNLANNTILVKWLPQNDLLGHPMTRAFITHAGSHGVYESICNGVPMVMMPLFGDQMDNAKRMETKGAGVTLNVLEMTSEDLENALKAVINDKSYKENIMRLSSLHKDRPVEPLDLAVFWVEFVMRHKGAPHLRPAAHDLTWYQYHSLDVIGFLLAVVLTVAFITFKCCAYGYRKCLGKKGRVKKAHKSKTH
- K0.5 ([4]; substrate inhibition model): 34.71 ± 6.45 µM
